Measured values taken from ChEMBL document CHEMBL1275442, “Pharmacokinetics and tissue distribution of anidulafungin in rats” (Antimicrob Agents Chemother, 2008).

What was measured:
Format in all cases: ADME, organism-based
Settings in all cases: in vivo
Kidney [1] = experiment: Drug level in Long Evans rat kidney assessed as low disposition of radioactivity per gram of tissue at 5 mg/kg, iv administered as single bolus dose measured 0.5 hrs postdose by autoradiography; parameters: dose 5 mg/kg, route intravenous
Summary of the method: (§1)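 Male pigmented Long Evans (HsdBlu:LE) rats, 7.5 weeks old, 202 to 217 g, single iv [¹⁴C]anidulafungin; one rat per sampling time. Euthanized by isoflurane and cardiac-puncture exsanguination. Sagittal whole-body sections quantified by phosphorimaging autoradiography, single samples corrected for section thickness across multiple sections per tissue. Concentrations (μg eq/g drug-derived radioactivity) interpolated from least-squares standard curves per scan.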

Lung [2] = experiment: Drug level in Long Evans rat lung assessed as radioactivity per gram of tissue at 5 mg/kg, iv administered as single bolus dose measured 0.5 hrs postdose by autoradiography; parameters: dose 5 mg/kg, route intravenous; summary of the method: as §1
Muscle tissue [3] = experiment: Half life in F344 rat muscle assessed as total compound-derived radioactivity at 5 mg/kg, iv administered as single bolus dose […]; parameters: dose 5 mg/kg, route intravenous
Summary of the method: (§2)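 Male F344 rats, 10 to 11 weeks old and 223.6 to 243.8 g, got one iv dose of [14C]anidulafungin at 5 mg/kg over about 5 min. Blood, CSF, kidney, liver, lung, quadriceps, spleen and skin were sampled predose and at 0.083 to 72 h, 3 rats per time. Total radioactivity (parent plus metabolites) was measured by liquid scintillation counting. Parameters were noncompartmental, from a composite mean profile.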

Kidney [4] = experiment: AUC (0 to infinity) in F344 rat kidney assessed as total compound-derived radioactivity per gram of tissue at 5 mg/kg, iv administered as single bolus dose […]; parameters: time infinity, dose 5 mg/kg, route intravenous
Summary of the method: (§3)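 Same F344 study: single 5 mg/kg IV [¹⁴C]anidulafungin given over about 5 min. Total drug-derived radioactivity (parent plus metabolites) counted by liquid scintillation, in […]. Noncompartmental analysis of the composite mean profile.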

Lung [5] = experiment: AUC (0 to infinity) in F344 rat lung assessed as total compound-derived radioactivity per gram of tissue at 5 mg/kg, iv administered as single bolus dose […]; parameters: dose 5 mg/kg, route intravenous, time infinity; summary of the method: as §3
Plasma = experiment: AUC (0 to infinity) in F344 rat plasma assessed as total compound-derived radioactivity per gram of tissue at 5 mg/kg, iv administered as single bolus dose […]; parameters: time infinity, dose 5 mg/kg, route intravenous; summary of the method: as §3
Muscle tissue [6] = experiment: AUC (0 to 24 hrs) in F344 rat muscle assessed as total compound-derived radioactivity per gram of tissue at 5 mg/kg, iv administered as single bolus dose […]; parameters: time < 24 hr, dose 5 mg/kg, route intravenous; summary of the method: as §3
Zone of skin [7] = experiment: AUC (0 to 24 hrs) in F344 rat skin assessed as total compound-derived radioactivity per gram of tissue at 5 mg/kg, iv administered as single bolus dose […]; parameters: time < 24 hr, dose 5 mg/kg, route intravenous; summary of the method: as §3
Blood [8] = experiment: Tmax in F344 rat blood assessed as total compound-derived radioactivity at 5 mg/kg, iv administered as single bolus dose […]; parameters: dose 5 mg/kg, route intravenous; summary of the method: as §2
Zone of skin [9] = experiment: Tmax in F344 rat skin assessed as total compound-derived radioactivity at 5 mg/kg, iv administered as single bolus dose […]; parameters: dose 5 mg/kg, route intravenous; summary of the method: as §2
Blood [10] = experiment: Cmax in F344 rat blood assessed as total compound-derived radioactivity per gram of tissue at 5 mg/kg, iv administered as single bolus dose […]; parameters: dose 5 mg/kg, route intravenous; summary of the method: as §3
Kidney [11] = experiment: AUC (0 to infinity) in F344 rat kidney at 5 mg/kg, iv administered as single bolus dose; parameters: time infinity, dose 5 mg/kg, route intravenous
Summary of the method: (§4)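 Male F344 rats, 10–11 weeks, 223.6–243.8 g, given one IV dose of [¹⁴C]anidulafungin, 5 mg/kg, over about 5 min. Tissues and blood sampled at 0.083–72 h (n = 3 rats per time). Parent drug measured by HPLC; LLOQ/ULOQ were 20/5,120 ng/ml for plasma and 220/56,320 ng/g for tissue. Noncompartmental parameters taken from the composite mean profile.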

Liver [12] = experiment: AUC (0 to infinity) in F344 rat liver at 5 mg/kg, iv administered as single bolus dose; parameters: time infinity, dose 5 mg/kg, route intravenous; summary of the method: as §4
Spleen [13] = experiment: AUC (0 to 24 hrs) in F344 rat spleen at 5 mg/kg, iv administered as single bolus dose; parameters: time < 24 hr, dose 5 mg/kg, route intravenous; summary of the method: as §4
Lung [14] = experiment: Drug level in Long Evans rat lung assessed as radioactivity per gram of tissue at 5 mg/kg, iv administered as single bolus dose measured 6 hrs postdose by autoradiography; parameters: dose 5 mg/kg, route intravenous; summary of the method: as §1
Spleen [15] = experiment: Drug level in Long Evans rat spleen assessed as radioactivity per gram of tissue at 5 mg/kg, iv administered as single bolus dose measured 6 hrs postdose by autoradiography; parameters: dose 5 mg/kg, route intravenous
Summary of the method: (§5)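 Male pigmented Long Evans (HsdBlu:LE) rats, 7.5 weeks old and 202 to 217 g, got a single iv dose of [14C]anidulafungin at 5 mg/kg. One rat per time point (0.5, 6, 12, 24, 72, 168 h) was euthanised by isoflurane and cardiac-puncture exsanguination. Sagittal whole-body sections were quantified by phosphorimaging. Samples were thickness-corrected, and concentrations (μg eq/g) were interpolated from least-squares standard curves.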

Cerebrospinal fluid [16] = experiment: Drug level in Long Evans rat cerebrospinal fluid assessed as radioactivity per gram of tissue at 5 mg/kg, iv administered as single bolus dose measured 6 hrs postdose by autoradiography; parameters: dose 5 mg/kg, route intravenous; summary of the method: as §1
Liver [17] = experiment: Drug level in Long Evans rat liver assessed as low disposition of radioactivity per gram of tissue at 5 mg/kg, iv administered as single bolus dose measured 12 hrs postdose by autoradiography; parameters: dose 5 mg/kg, route intravenous; summary of the method: as §1
Lung [18] = experiment: Drug level in Long Evans rat lung assessed as radioactivity per gram of tissue at 5 mg/kg, iv administered as single bolus dose measured 12 hrs postdose by autoradiography; parameters: dose 5 mg/kg, route intravenous; summary of the method: as §1
Kidney [19] = experiment: Drug level in Long Evans rat kidney assessed as high disposition of radioactivity per gram of tissue at 5 mg/kg, iv administered as single bolus dose measured 12 hrs postdose by autoradiography; parameters: dose 5 mg/kg, route intravenous; summary of the method: as §1
Spleen [20] = experiment: Drug level in Long Evans rat spleen assessed as radioactivity per gram of tissue at 5 mg/kg, iv administered as single bolus dose measured 12 hrs postdose by autoradiography; parameters: dose 5 mg/kg, route intravenous; summary of the method: as §5
Muscle tissue [21] = experiment: Drug level in Long Evans rat muscle assessed as radioactivity per gram of tissue at 5 mg/kg, iv administered as single bolus dose measured 12 hrs postdose by autoradiography; parameters: dose 5 mg/kg, route intravenous; summary of the method: as §1
Muscle tissue [22] = experiment: Drug level in Long Evans rat muscle assessed as radioactivity per gram of tissue at 5 mg/kg, iv administered as single bolus dose measured 24 hrs postdose by autoradiography; parameters: dose 5 mg/kg, route intravenous; summary of the method: as §5
Cerebrospinal fluid [23] = experiment: Drug level in Long Evans rat cerebrospinal fluid assessed as radioactivity per gram of tissue at 5 mg/kg, iv administered as single bolus dose measured 24 hrs postdose by autoradiography; parameters: dose 5 mg/kg, route intravenous; summary of the method: as §1
Spleen [24] = experiment: Drug level in Long Evans rat spleen assessed as radioactivity per gram of tissue at 5 mg/kg, iv administered as single bolus dose measured 72 hrs postdose by autoradiography; parameters: dose 5 mg/kg, route intravenous; summary of the method: as §5
Zone of skin [25] = experiment: Drug level in Long Evans rat skin assessed as radioactivity per gram of tissue at 5 mg/kg, iv administered as single bolus dose measured 72 hrs postdose by autoradiography; parameters: dose 5 mg/kg, route intravenous; summary of the method: as §5
Zone of skin [26] = experiment: Drug level in Long Evans rat skin assessed as radioactivity per gram of tissue at 5 mg/kg, iv administered as single bolus dose measured 168 hrs postdose by autoradiography; parameters: dose 5 mg/kg, route intravenous; summary of the method: as §5

Question: For CCCCCOc1ccc(-c2ccc(-c3ccc([14C](=O)N[C@H]4C[C@@H](O)[C@@H](O)NC(=O)[C@@H]5[C@@H](O)[C@@H](C)CN5C(=O)[C@H]([C@@H](C)O)NC(=O)[C@H]([C@H](O)[C@@H](O)c5ccc(O)cc5)NC(=O)[C@@H]5C[C@@H](O)CN5C(=O)[C@H]([C@@H](C)O)NC4=O)cc3)cc2)cc1 [14C-ANIDULAFUNGIN], which Drug uptake (Kidney [1]) is on record?
Answer: 9.18 ugequiv

Question: And the Drug uptake (Lung [2])?
Answer: 22.31 ugequiv

Question: And the t1/2 (Muscle tissue [3])?
Answer: 37.5 h

Question: And the AUC (Kidney [4])?
Answer: 1437.94 ugequiv.hr/g

Question: What about the AUC (Lung [5]) of the same compound?
Answer: 1341.95 ugequiv.hr/g

Question: And the AUC (Plasma)?
Answer: 177.87 ugequiv.hr/g

Question: What about the AUC (Muscle tissue [6]) of the same compound?
Answer: 102.96 ugequiv.hr/g

Question: What about the AUC (Zone of skin [7]) of the same compound?
Answer: 190.73 ugequiv.hr/g

Question: What about the Tmax (Blood [8]) of the same compound?
Answer: 4.98 min

Question: What about the Tmax (Zone of skin [9]) of the same compound?
Answer: 1 h

Question: What about the Cmax (Blood [10]) of the same compound?
Answer: 14.78 ugequiv/g

Question: What about the AUC (Kidney [11]) of the same compound?
Answer: 658.93 µg·h/g

Question: What about the AUC (Liver [12]) of the same compound?
Answer: 767.22 µg·h/g

Question: And the AUC (Spleen [13])?
Answer: 490.36 µg·h/g

Question: What about the Drug uptake (Lung [14]) of the same compound?
Answer: 22.88 ugequiv

Question: What about the Drug uptake (Spleen [15]) of the same compound?
Answer: 22.15 ugequiv

Question: And the Drug uptake (Cerebrospinal fluid [16])?
Answer: 5.54 ugequiv

Question: What about the Drug uptake (Liver [17]) of the same compound?
Answer: 15.03 ugequiv

Question: And the Drug uptake (Lung [18])?
Answer: 5.64 ugequiv

Question: And the Drug uptake (Kidney [19])?
Answer: 14.1 ugequiv

Question: And the Drug uptake (Spleen [20])?
Answer: 11.48 ugequiv

Question: What about the Drug uptake (Muscle tissue [21]) of the same compound?
Answer: 1.39 ugequiv

Question: What about the Drug uptake (Muscle tissue [22]) of the same compound?
Answer: 1.17 ugequiv

Question: What about the Drug uptake (Cerebrospinal fluid [23]) of the same compound?
Answer: 8.92 ugequiv

Question: What about the Drug uptake (Spleen [24]) of the same compound?
Answer: 4.37 ugequiv

Question: What about the Drug uptake (Zone of skin [25]) of the same compound?
Answer: 4.04 ugequiv

Question: And the Drug uptake (Zone of skin [26])?
Answer: 2.48 ugequiv
